For four molecules, IC50 results are on record in ChEMBL document CHEMBL1145344, “Brunsvicamides A-C: sponge-related cyanobacterial peptides with Mycobacterium tuberculosis protein tyrosine phosphatase inhibitory activity” (J Med Chem, 2006).

Assay [1] addresses T1, Low molecular weight protein-tyrosine phosphatase A (Mycobacterium tuberculosis, UniProt P9WIA1).
T1 sequence (P9WIA1 whole entry): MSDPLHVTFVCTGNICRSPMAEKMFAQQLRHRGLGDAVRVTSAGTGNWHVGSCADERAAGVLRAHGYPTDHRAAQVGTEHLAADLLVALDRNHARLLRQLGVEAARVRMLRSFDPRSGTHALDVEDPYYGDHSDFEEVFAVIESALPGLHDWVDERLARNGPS
Put plainly: Inhibition of Mycobacterium tuberculosis ptpA. In outline: (§1)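 MptpA or MptpB was expressed in E. coli BL21(DE3) with 1 mM IPTG for 4 h at 25 °C, then purified by Ni-NTA and Superdex 75 gel filtration. Enzyme was pre-incubated 10-15 min with inhibitor (100-3.125 µM, 2-fold) in 25 mM HEPES, 50 mM NaCl, 2.5 mM EDTA, 2 mM DTE, 0.025% NP-40. Reaction used 1 mM p-nitrophenyl phosphate, read as A405 slope, quadruplicate, IC50 from log-concentration extrapolation.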

Assay [2] deals with T2, Phosphotyrosine-protein phosphatase PTPB (Mycobacterium tuberculosis, UniProt P96830).
T2 sequence (P96830 whole entry): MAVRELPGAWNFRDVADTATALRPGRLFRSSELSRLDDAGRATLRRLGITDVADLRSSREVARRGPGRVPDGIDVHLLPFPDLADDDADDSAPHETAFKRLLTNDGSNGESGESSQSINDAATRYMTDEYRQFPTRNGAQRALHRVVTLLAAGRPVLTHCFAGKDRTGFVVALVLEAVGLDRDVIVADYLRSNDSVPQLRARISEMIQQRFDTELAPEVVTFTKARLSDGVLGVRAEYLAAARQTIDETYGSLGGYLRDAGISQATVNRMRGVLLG
Put plainly: Inhibition of Mycobacterium tuberculosis ptpb. In outline:
as §1

Assay [3] concerns the target Dual specificity protein phosphatase 3 (Homo sapiens, UniProt P51452). The assay can be described thus: Inhibition of VHR. The gist of the method:
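VHR in 25 mM MOPS, 5 mM EDTA, 2 mM DTE, 0.025% NP-40, pre-incubated 10-15 min with inhibitor at 100-3.125 µM (2-fold). Reaction started with 1 mM p-nitrophenyl phosphate. Rate from the A405 slope versus control, in quadruplicate. IC50 was derived by linear extrapolation of velocity against log inhibitor concentration.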

Assay [4] deals with T3, M-phase inducer phosphatase 1 (Homo sapiens, UniProt P30304).
T3 sequence (P30304 whole entry): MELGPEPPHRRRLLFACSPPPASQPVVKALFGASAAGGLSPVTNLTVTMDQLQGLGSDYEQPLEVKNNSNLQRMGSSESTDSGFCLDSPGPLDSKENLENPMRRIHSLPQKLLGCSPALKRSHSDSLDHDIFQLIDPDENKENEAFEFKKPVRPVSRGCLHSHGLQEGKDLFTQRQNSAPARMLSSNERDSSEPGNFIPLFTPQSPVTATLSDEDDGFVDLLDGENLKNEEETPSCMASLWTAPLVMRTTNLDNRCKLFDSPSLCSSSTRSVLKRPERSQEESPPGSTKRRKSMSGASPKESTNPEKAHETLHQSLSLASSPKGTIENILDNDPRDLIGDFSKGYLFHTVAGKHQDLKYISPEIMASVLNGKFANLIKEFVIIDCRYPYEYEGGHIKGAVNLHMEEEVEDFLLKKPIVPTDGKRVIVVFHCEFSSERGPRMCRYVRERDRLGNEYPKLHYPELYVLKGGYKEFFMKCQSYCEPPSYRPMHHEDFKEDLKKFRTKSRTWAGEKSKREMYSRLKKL
The assay can be described thus: Inhibition of CDC25a. In outline: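 Recombinant CDC25A, pre-incubated 10-15 min with inhibitor in 50 mM Tris, 50 mM NaCl, 0.1 mM EDTA, 2 mM DTE, 0.025% NP-40. Started with p-nitrophenyl phosphate at 50 mM final. Inhibitor at 100-3.125 µM in 2-fold steps. Rate was taken from the A405 slope versus an uninhibited control, in quadruplicate. IC50 came from linear extrapolation against log concentration.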

Assay [5] has as its target T4, Tyrosine-protein phosphatase non-receptor type 11 (Homo sapiens, UniProt Q06124).
T4 sequence (Q06124 whole entry): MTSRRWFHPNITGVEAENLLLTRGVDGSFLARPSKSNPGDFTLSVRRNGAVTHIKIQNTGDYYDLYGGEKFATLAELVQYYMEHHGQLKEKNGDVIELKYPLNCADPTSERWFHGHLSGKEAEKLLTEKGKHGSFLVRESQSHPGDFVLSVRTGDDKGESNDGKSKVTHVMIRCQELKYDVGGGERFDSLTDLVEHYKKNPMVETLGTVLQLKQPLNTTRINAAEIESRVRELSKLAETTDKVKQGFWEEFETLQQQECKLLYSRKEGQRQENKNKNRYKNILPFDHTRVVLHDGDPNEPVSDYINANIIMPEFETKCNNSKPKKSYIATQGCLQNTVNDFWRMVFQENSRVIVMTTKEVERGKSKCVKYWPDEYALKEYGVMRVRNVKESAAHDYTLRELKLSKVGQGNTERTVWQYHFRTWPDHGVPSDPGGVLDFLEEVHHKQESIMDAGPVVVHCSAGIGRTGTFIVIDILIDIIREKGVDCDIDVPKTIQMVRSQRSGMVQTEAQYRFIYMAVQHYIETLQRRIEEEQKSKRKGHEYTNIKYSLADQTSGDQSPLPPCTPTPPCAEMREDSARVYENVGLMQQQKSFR
Put plainly: Inhibition of SHP2. The gist of the method: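 SHP2 pre-incubated 10-15 min with a 2-fold inhibitor series (100-3.125 µM) in buffer with 2 mM DTE and 0.025% NP-40. Reaction used 1 mM p-nitrophenyl phosphate. Enzyme was set to give 1-2 OD405/h. Velocity was taken from the A405 slope, with quadruplicate wells. IC50 came from linear extrapolation against log concentration.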

Assay [6] deals with T5, Tyrosine-protein phosphatase non-receptor type 1 (Homo sapiens, UniProt P18031).
T5 sequence (P18031 whole entry): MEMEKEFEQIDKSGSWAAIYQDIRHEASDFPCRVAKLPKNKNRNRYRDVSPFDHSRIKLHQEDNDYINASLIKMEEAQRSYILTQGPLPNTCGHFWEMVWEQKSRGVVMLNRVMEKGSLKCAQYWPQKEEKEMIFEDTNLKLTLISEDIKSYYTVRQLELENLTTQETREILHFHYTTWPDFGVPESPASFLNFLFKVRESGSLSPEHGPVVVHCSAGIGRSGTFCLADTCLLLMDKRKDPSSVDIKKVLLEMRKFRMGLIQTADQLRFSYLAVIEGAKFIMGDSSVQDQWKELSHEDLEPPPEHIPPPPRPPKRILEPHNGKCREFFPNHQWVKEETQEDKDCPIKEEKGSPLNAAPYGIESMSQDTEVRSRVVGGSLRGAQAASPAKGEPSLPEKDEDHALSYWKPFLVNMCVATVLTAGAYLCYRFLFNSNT
The assay can be described thus: Inhibition of PTP1b. The gist of the method: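 PTP1b pre-incubated 10-15 min with inhibitor (2-fold series, 100 down to 3.125 µM) in 25 mM HEPES, 50 mM NaCl, 2.5 mM EDTA, 2 mM DTE, 0.025% NP-40. Reaction started with 1 mM p-nitrophenyl phosphate. Velocity from the A405 slope relative to an inhibitor-free control, quadruplicates. IC50 by linear extrapolation of velocity versus log concentration, with 100 µM as the upper limit.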

Where only a bound is given, the exact number is not on record here.

Dual specificity protein phosphatase 3, sequence (P51452 whole entry): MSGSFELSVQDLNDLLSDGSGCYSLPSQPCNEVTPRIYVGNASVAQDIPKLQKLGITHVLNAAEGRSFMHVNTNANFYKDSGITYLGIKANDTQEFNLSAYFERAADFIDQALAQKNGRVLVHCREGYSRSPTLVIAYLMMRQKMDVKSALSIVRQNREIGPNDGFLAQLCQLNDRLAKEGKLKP

With `CC[C@H](C)[C@H](NC(=O)N[C@@H]1CCCCNC(=O)[C@H](Cc2ccccc2)NC(=O)[C@H](Cc2c[nH]c3ccccc23)N(C)C(=O)[C@H](CC(C)C)NC(=O)[C@H]([C@@H](C)CC)NC1=O)C(=O)O`, the 50% inhibitory concentration (IC50) in assay [1] is greater than 100 µM; in assay [2], 7.3 µM; in assay [3], greater than 100 µM; in assay [4], greater than 100 µM.

For the molecule `CC[C@H](C)[C@H](NC(=O)N[C@H]1CCCCNC(=O)[C@H](Cc2ccccc2)NC(=O)[C@H](Cc2c[nH]c3ccccc23)N(C)C(=O)[C@H](CC(C)C)NC(=O)[C@H]([C@@H](C)CC)NC1=O)C(=O)O`, the half-inhibitory concentration (IC50) in assay [5] and in assay [6] was greater than 100 µM throughout.

On to `CC[C@H](C)[C@H](NC(=O)N[C@@H]1CCCCNC(=O)[C@H](Cc2ccccc2)NC(=O)[C@H](Cc2c[nH]c3ccccc23)N(C)C(=O)[C@H](CC(C)C)NC(=O)[C@H](C(C)C)NC1=O)C(=O)O` [BRUNSVICAMIDE A], for which the IC50 in assay [1] is greater than 100 µM; in assay [2] it was 64.2 µM; in assay [3], greater than 100 µM; in assay [4], greater than 100 µM.

For `CC[C@H](C)[C@H](NC(=O)N[C@H]1CCCCNC(=O)[C@H](Cc2ccccc2)NC(=O)[C@H](Cc2c[nH]c3ccccc23)N(C)C(=O)[C@H](CC(C)C)NC(=O)[C@H](C(C)C)NC1=O)C(=O)O` [BRUNSVICAMIDE A], the IC50 in assay [5] and in assay [6] was greater than 100 µM each time.

As usually defined, the IC50 is the concentration at which inhibition is half-maximal. Read a high IC50 as a need for much substance.
